Measured values published in publication PMC10354499 (RSC Advances, 2023).

Experiments:
MCF-7 cells = conditions: read-out: IC50 (MCF-7); known breast cancer antineoplastic drug; cited from earlier work
[1] = Selective toxicity, MTT assay in HEK-293 cells; assay type: cell-based, human; conditions: human, HEK-293 cells
Outline: (§1)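 HEK-293 cells were grown in DMEM with 10% FBS, 1% penicillin–streptomycin, 1% L-glutamine and 2.5% HEPES. Cells were seeded at 15 000 cells/well, held 24 h (37 °C, 5% CO2), then exposed to test compound for 24 h. MTT (5 mg mL−1 in PBS) plus medium was added for 4 h, then aspirated, and formazan was dissolved in DMSO. Absorbance was read at 570/690 nm; percentage viability by formula, triplicate.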

CT-DNA relative to BSA = test: Relative stability constant ln; conditions: natural logarithm of ratio of CT-DNA to BSA binding constants
Outline: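 KDNA: CT-DNA (0–8 μM) was titrated against 20 μM test compound in PBS with ~2% (v/v) DMSO final. Mixtures were incubated 10 min and read by UV-vis, with DNA absorbance cancelled in the reference. KDNA was the slope/intercept ratio of [DNA]/(εa−εf) vs [DNA] (Wolfe–Shimer). KBSA: 0–10 μM compound was added to 6 μM BSA in PBS pH 7.2, 10 min at 25 °C, A280 read, Benesi–Hildebrand fit.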

HEK-293 cells = test: Selective toxicity, MTT assay in HEK-293 cells; assay type: cell-based, human; conditions: at respective MCF-7 IC50 concentration, 24 hours, MTT
Outline: as §1

| Compound | IC50 (MCF-7 cells) [µM] | viability at 24 h [1] [%] | ln(KDNA/KBSA) (CT-DNA relative to BSA) | cell viability (HEK-293) (HEK-293 cells) [%] |
| --- | --- | --- | --- | --- |
| CC[C@]1(O)C[C@@H]2CN(CCc3c([nH]c4ccccc34)[C@@](C(=O)OC)(c3cc4c(cc3OC)N(C)[C@H]3[C@@](O)(C(=O)OC)[C@H](OC(C)=O)[C@]5(CC)C=CCN6CC[C@]43[C@@H]65)C2)C1 [Vinoblastine, vinblastine] | 10.2 ± 0.39 |  |  |  |
| CC1(C)CC(=O)C2=C(C1)Oc1ncnc(Nc3ccccc3)c1C2c1ccccc1F (centres unmarked) [Compound 3a, 5-(2-Fluorophenyl)-8,8-dimethyl-4-(phenylamino)-5,7,8,9-tetrahydro-6H-chromeno[2,3-d]pyrimidin-6-one] |  | 96.6 | lowest |  |
| CC1(C)CC(=O)C2=C(C1)Oc1ncnc(Nc3cccc(-[c-]4cccc4)c3)c1C2c1ccccc1F.[Fe+2].c1cc[cH-]c1 (centres unmarked) [Compound 3j, 4-((3-Ferrocenylphenyl)amino)-5-(2-fluorophenyl)-8,8-dimethyl-5,7,8,9-tetrahydro-6H-chromeno[2,3-d]pyrimidin-6-one] |  |  | highest | 107.43 |
